In ChEMBL document CHEMBL4177758, “Rational Drug Design of Topically Administered Caspase 1 Inhibitors for the Treatment of Inflammatory Acne” (J Med Chem, 2018):
pIC50: −log10 of the molar value.

Experiments:
[1] = Cmax in mouse plasma at 0.1 umol/cm'2 administered topically; conditions: topical or ocular
In short: (§1)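 Mouse PK after one topical application of 0.1 μmol/cm², given as a 10 mM solution in PG/EtOH 3/7. Cmax is reported in μM for dermis and for plasma.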

Caspase-1 [2] = target: T1, Caspase-1 (Homo sapiens, UniProt P29466); experiment: Inhibition of human recombinant caspase-1 using AC-WEHD-AMC as substrate at Km after 20 mins by fluorescence assay; conditions: read-out: IC50
T1 sequence (P29466 whole entry): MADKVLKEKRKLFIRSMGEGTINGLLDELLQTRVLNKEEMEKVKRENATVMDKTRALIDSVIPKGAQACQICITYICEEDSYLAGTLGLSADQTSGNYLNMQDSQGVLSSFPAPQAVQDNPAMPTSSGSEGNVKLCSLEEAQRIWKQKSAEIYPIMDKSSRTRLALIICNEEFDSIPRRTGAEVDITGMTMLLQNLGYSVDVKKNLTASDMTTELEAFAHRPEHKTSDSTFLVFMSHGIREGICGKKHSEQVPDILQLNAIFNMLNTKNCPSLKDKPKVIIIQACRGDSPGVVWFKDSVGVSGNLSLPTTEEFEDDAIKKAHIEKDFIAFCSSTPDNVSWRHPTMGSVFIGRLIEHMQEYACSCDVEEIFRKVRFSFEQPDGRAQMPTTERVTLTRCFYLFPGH

Caspase-1 [3] = target: T1, Caspase-1; experiment: Inhibition of caspase-1 in human monocyte-derived macrophages assessed as decrease in LPS-induced IL-1beta secretion after 24 hrs by sandwich immunoassay
In short: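 Cryopreserved human peripheral blood monocytes are cultured 10 days at 37 °C in RPMI with 10% heat-inactivated FBS and 100 ng/mL GM-CSF to give M1 macrophages. Cells are then stimulated with LPS 10 µg/mL plus IFNγ 20 ng/mL and treated with compound serial dilutions (10000–0.04 nM, 0.1% DMSO).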

[4] = Chemical stability in 96% ethanol assessed as parent compound recovery at 23 degC after 3 months; type: physicochemical; conditions: read-out: Drug recovery
In short: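 Compounds bearing the aspartyl aldehyde warhead are held in 96% ethanol at 23 °C and assayed as percent of parent compound recovered. Readings taken after 4 weeks are projected to 12 weeks with best-fit kinetic-order equations. Tautomers and potential stereoisomers are counted as parent.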

[5] = Lipophilicity, log D of the compound at pH 6.5 by chromatographic method; type: physicochemical; conditions: buffer
In short: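 Chromatographic lipophilicity at pH 6.5, converted to ChromLogD = CHI × 0.0857 − 2.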

Caspase-1 [6] = target: T1, Caspase-1; experiment: Inhibition of caspase-1 in human THP1 cells assessed as decrease in LPS-induced IL-1beta secretion after overnight incubation by sandwich immunoassay; type: cell-based
[7] = Drug uptake in human dermis at 0.2 umol/cm'2 administered topically; type: ADME, tissue-based; conditions: topical_or_ocular, read-out: Drug uptake
In short: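 Cryogenically preserved human skin explant given one topical application of 0.2 μmol/cm² from a 40 mM PG/EtOH 3/7 solution. Dermis concentration is reported in μM.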

Caspase-5 = target: T2, Caspase-5 (Homo sapiens, UniProt P51878); experiment: Inhibition of human recombinant caspase-5 using AC-WEHD-AMC as substrate at Km after 20 mins by fluorescence assay
T2 sequence (P51878 whole entry): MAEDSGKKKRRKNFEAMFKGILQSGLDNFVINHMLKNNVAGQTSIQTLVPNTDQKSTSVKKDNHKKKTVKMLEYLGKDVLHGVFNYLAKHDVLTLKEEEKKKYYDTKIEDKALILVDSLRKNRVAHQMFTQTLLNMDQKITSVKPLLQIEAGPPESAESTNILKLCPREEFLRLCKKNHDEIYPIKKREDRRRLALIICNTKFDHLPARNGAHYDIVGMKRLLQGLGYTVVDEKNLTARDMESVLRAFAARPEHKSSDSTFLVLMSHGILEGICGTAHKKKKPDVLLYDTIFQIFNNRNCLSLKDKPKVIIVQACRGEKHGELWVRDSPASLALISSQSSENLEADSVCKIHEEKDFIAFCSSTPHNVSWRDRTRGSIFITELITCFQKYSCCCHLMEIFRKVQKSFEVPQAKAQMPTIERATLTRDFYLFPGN
In short: (§2)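 Human recombinant caspases in pH 7.4 HEPES buffer (100 mM NaCl, 0.1% CHAPS, 1 mM EDTA, 10% glycerol, 10 mM DTT), each with its own AMC substrate at a final concentration equal to its Km. Compounds tested at 10 000–0.04 nM in 1% DMSO. Enzyme level is set to convert under 20% of substrate in 20 min, or 2 h depending on activity, at room temperature. AMC read at 340/450 nm; IC50 from a four-parameter logistic fit.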

[8] = Intrinsic clearance in human hepatocytes assessed per 10^6 cells; type: ADME, cell-based, Hepatocyte; conditions: read-out: CLH
Caspase-7 = target: T3, Caspase-7 (Homo sapiens, UniProt P55210); experiment: Inhibition of human recombinant caspase-7 using Ac-DEVD-AMC as substrate at Km after 20 mins by fluorescence assay; in short: as §2
T3 sequence (P55210 whole entry): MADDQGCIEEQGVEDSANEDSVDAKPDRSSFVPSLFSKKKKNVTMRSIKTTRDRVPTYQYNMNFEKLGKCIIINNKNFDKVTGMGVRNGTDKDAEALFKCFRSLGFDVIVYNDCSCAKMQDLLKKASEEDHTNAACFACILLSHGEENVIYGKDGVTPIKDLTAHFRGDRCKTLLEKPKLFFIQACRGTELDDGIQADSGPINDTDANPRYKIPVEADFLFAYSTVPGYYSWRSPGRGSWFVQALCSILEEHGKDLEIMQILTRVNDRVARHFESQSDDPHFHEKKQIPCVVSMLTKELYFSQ

Caspase-6 = target: T4, Caspase-6 (Homo sapiens, UniProt P55212); experiment: Inhibition of human recombinant caspase-6 using Ac-VEID-AMC as substrate at Km after 20 mins by fluorescence assay; in short: as §2
T4 sequence (P55212 whole entry): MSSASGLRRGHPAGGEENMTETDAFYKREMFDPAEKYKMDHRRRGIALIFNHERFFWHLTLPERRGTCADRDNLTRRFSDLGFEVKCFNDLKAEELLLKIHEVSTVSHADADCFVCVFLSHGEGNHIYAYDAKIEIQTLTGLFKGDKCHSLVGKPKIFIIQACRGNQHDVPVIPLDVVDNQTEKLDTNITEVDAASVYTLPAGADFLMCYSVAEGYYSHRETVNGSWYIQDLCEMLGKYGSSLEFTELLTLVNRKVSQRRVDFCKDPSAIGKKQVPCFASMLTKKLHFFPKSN

[9] = Phototoxicity in NHEK assessed as decrease in cell viability after 24 hrs in presence of UV light by neutral red uptake assay; conditions: human
In short: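 Keratinocyte neutral red uptake assay adapted from the OECD 432 3T3 NRU test. Cells are irradiated with a simulated daily UV dose of 6 J/cm², and viability is read after 24 h exposure to compound.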

Caspase-8 = Caspase-8 (Homo sapiens, UniProt Q14790); experiment: Inhibition of human recombinant caspase-8 using Ac-IETD-AMC as substrate at Km after 20 mins by fluorescence assay; in short: as §2
Caspase-3 = target: T5, Caspase-3 (Homo sapiens, UniProt P42574); experiment: Inhibition of human recombinant caspase-3 using Ac-DEVD-AMC as substrate at Km after 20 mins by fluorescence assay; in short: as §2
T5 sequence (P42574 whole entry): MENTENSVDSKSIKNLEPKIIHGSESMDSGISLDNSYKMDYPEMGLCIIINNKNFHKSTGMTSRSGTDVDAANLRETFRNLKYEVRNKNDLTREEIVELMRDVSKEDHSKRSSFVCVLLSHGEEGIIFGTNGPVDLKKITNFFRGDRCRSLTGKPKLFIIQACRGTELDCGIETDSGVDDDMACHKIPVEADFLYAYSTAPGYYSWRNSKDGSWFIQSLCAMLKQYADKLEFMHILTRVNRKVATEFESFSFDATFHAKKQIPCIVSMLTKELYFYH

[10] = Cmax in mouse dermis at 0.1 umol/cm'2 administered topically; type: ADME, tissue-based; conditions: topical or ocular; in short: as §1

Chain of Caspase-8 (Q14790 217-374 limits assumed): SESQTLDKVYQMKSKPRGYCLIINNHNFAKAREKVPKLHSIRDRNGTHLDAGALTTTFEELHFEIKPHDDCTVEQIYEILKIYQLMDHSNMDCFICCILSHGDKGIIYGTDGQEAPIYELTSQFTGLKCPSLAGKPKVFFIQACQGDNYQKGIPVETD
Chain of Caspase-8 (Q14790 385-479 limits assumed): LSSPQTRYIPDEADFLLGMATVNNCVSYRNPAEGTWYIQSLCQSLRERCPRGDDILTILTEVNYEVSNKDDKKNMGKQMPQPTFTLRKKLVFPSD

Cmax [1]: 0.0013 µM | pIC50 (Caspase-1 [2]): 8.01 | pIC50 (Caspase-1 [3]): 6.80 | remaining at 2191.5 h [4]: 100% | chromatographic logD [5]: 3.7 | pIC50 (Caspase-1 [6]): 7.42 | concentration [7]: 4.5 µM | pIC50 (Caspase-5): 5.53 | hepatocyte CLint [8]: 9.8 µL/min/1e6 cells | pIC50 (Caspase-7): < 5.00 | pIC50 (Caspase-6): < 5.00 | pIC50 (Caspase-8): < 5.00 | pIC50 (Caspase-3): < 5.00 | Cmax [10]: 4.2 µM
SMILES: Cc1cc(Nc2ccc3ccccc3c2)ccc1C(=O)Nc1cn(C(C)C)c(=O)n(C2(C(=O)N[C@H]3CC(=O)OC3O)CC2)c1=O (stereo not given in full)
Activity [9]: Non-Toxic
